Laboratory results as given in ChEMBL document CHEMBL1122866, “3-Phenyl-1-indanamines. Potential antidepressant activity and potent inhibition of dopamine, norepinephrine, and serotonin uptake” (J Med Chem, 1985).

Assays:
Assay type in all cases: functional
[1] = target: Norepinephrine transporter (Rattus norvegicus, UniProt Q9WTR4); assay: Inhibition of noradrenaline uptake in rat synaptosomal fraction
Summary of the method: (§1)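 Synaptosomal uptake of DA, NE or 5-HT measured. The IC50 is in nM and is the mean of at least two determinations, each using five test concentrations in triplicate.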

[2] = species on record: Mus musculus; assay: Compound was tested for antagonistic activity against 5-HTP-induced potentiation in mice
Summary of the method: (§2)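 Mice dosed intraperitoneally; the result is reported as the ED50 in μmol/kg with a range in parentheses. Test compounds are racemates of >95% isomeric purity by TLC.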

[3] = target: Sodium-dependent dopamine transporter (Rattus norvegicus, UniProt P23977); assay: Inhibition of dopamine uptake in rat synaptosomal fraction
[4] = target: Sodium-dependent serotonin transporter (Rattus norvegicus, UniProt P31652); assay: Inhibition of 5-HT uptake in rat synaptosomal fraction; summary of the method: as §1
[5] = species on record: Mus musculus; assay: Antagonistic activity against tetrabenazine-induced ptosis in mice; summary of the method: as §2
[6] = species on record: Mus musculus; assay: Antagonistic activity against tetrabenazine-induced ptosis in mice.; conditions: Mus musculus; read-out: ED50; summary of the method: as §2
[7] = species on record: Mus musculus; assay: Antagonistic activity against 5-HTP induced potentiation in mice; summary of the method: as §2

Sodium-dependent serotonin transporter, sequence (P31652 whole entry): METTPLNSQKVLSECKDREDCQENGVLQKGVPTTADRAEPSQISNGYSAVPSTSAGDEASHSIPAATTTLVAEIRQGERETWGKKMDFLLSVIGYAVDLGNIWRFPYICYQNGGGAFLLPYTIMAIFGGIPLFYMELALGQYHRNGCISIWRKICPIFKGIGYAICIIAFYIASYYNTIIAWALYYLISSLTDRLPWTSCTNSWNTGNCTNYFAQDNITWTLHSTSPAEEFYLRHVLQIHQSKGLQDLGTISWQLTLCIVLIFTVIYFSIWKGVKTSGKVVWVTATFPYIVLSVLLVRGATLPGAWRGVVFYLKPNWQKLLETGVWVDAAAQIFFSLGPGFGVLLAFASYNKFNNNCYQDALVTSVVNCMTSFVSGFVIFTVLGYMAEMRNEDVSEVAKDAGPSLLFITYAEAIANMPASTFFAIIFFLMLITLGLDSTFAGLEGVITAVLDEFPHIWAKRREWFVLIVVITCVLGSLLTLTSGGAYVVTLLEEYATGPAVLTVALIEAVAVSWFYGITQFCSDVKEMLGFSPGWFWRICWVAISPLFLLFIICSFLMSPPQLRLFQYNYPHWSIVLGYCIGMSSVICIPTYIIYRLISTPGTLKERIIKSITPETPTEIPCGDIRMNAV
Norepinephrine transporter, sequence (Q9WTR4 whole entry): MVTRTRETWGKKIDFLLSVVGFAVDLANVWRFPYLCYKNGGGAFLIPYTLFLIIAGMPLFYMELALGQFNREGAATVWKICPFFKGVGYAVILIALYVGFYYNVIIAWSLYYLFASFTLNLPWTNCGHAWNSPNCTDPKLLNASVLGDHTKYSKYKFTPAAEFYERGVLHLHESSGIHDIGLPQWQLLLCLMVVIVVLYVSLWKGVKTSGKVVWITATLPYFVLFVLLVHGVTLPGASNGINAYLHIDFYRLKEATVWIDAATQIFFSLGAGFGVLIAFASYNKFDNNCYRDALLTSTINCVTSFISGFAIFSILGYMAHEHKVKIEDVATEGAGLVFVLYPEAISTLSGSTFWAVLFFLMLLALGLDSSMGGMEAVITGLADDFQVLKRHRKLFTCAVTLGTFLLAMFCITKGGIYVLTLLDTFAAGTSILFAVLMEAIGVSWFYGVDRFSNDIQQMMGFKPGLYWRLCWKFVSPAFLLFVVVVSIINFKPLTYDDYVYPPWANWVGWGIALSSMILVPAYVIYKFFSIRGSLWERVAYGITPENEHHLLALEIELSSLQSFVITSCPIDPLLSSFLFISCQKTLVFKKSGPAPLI
Sodium-dependent dopamine transporter, sequence (P23977 whole entry): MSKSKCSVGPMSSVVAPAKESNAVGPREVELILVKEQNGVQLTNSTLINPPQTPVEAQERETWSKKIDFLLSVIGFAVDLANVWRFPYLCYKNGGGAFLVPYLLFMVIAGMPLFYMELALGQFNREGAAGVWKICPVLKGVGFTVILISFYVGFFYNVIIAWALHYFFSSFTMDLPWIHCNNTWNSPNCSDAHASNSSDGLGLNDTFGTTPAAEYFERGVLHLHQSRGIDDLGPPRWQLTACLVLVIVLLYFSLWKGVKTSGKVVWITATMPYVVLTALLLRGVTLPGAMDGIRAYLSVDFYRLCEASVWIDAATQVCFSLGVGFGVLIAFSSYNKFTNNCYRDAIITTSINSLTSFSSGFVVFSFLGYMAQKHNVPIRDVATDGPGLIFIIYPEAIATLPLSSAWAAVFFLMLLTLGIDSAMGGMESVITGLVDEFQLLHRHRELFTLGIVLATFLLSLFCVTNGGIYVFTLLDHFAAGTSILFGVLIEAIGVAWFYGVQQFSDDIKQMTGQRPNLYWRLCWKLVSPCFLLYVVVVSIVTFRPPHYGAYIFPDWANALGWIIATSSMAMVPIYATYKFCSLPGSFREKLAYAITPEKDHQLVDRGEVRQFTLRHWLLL

| SMILES | IC50 [1] [nM] | ED50 ([2]; Mus musculus, read-out: ED50) [µmol/kg] | IC50 [3] [nM] | IC50 [4] [nM] | ED50 ([5]; Mus musculus, read-out: ED50) [µmol/kg] | ED50 [2] [µM/kg] | ED50 [5] [µM/kg] | ED50 [6] [µmol/kg] | ED50 [7] [µmol/kg] |
| --- | --- | --- | --- | --- | --- | --- | --- | --- | --- |
| CNC1CC(c2ccc(Cl)c(Cl)c2)c2ccc(O)cc21 (stereo in doubt; 80) | 6.3 | 59 | 4.1 | 0.11 | 15 | – | – | – | – |
| CNC1CC(c2ccc(Cl)c(Cl)c2)c2ccc(OC)cc21 (configuration not stated) | 0.67 | – | 2.5 | 0.62 | – | 14 | 7 | – | – |
| CNC1CC(c2ccc(Cl)c(Cl)c2)c2ccc(OC)cc21.Cl (configuration not stated) | 19 | – | 19 | 0.53 | 14 | 2.9 | – | – | – |
| CNCCCC1(c2ccccc2)OC(C)(C)c2ccccc21 (configuration not stated) [TALOPRAM] | 2.9 | 44 | 44000 | 1400 | 1.2 | – | – | – | – |
| COc1ccc2c(c1)C(N(C)C)CC2c1ccc(Cl)c(Cl)c1 (stereo in doubt; 79) | 3 | 7.4 | 15 | 2 | 34 | – | – | – | – |
| CN1CCN(C2CC(c3ccc(Cl)c(Cl)c3)c3ccccc32)CC1 (stereo in doubt; 101) | – | 97 | 11 | – | – | – | 48 | – | – |
| COc1ccc2c(c1)C(N(C)C)CC2c1ccc(Cl)c(Cl)c1 (stereo in doubt; 53) | 16 | – | 10 | 1.6 | – | 14 | 33 | – | – |
| OCCNC1CC(c2ccc(Cl)c(Cl)c2)c2ccccc21 (configuration not stated) | – | 171 | – | – | 75 | – | – | > 111 | > 111 |
